From publication PMC10023024 (Clinical Pharmacokinetics, 2023)

Assay type: in vivo, human
Method in brief: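 Tablets co-formulated with SNAC, 3 mg on Days 1–5 then 7 mg on Days 6–10. Reference arm: ≥6 h overnight fast, 8 am dose, 30-min post-dose fast. Other arms: ~760 kcal meal, then 2/4/6 h fast, 8 pm dose, 30-min or overnight post-dose fast. Plasma sampled 10 min–24 h after 10th dose and measured by validated LC-MS/MS. AUC0–24h by linear trapezoidal method; log values back-transformed to geometric-mean ratios with 95% CI.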

[1] = 2 h–30 min, 4 h–30 min and 6 h–30 min arms vs night–30 min, p < 0.0001

AUC0–24h Day 10 estimated treatment ratio range [1]: 0.12–0.43
Cmax Day 10 estimated treatment ratio range [1]: 0.12–0.44
reduction of exposure to semaglutide compared with reference arm (night–30 min) (all alternative treatment arms, even 6 h–30 min): more than 50%
median Tmax on Day 10, range across treatment arms (all five treatment arms): 48 to 60 min
Compound: CC[C@H](C)[C@H](NC(=O)[C@H](Cc1ccccc1)NC(=O)[C@H](CCC(=O)O)NC(=O)[C@H](CCCCNC(=O)COCCOCCNC(=O)COCCOCCNC(=O)CC[C@H](NC(=O)CCCCCCCCCCCCCCCCC(=O)O)C(=O)O)NC(=O)[C@H](C)NC(=O)[C@H](C)NC(=O)[C@H](CCC(N)=O)NC(=O)CNC(=O)[C@H](CCC(=O)O)NC(=O)[C@H](CC(C)C)NC(=O)[C@H](Cc1ccc(O)cc1)NC(=O)[C@H](CO)NC(=O)[C@H](CO)NC(=O)[C@@H](NC(=O)[C@H](CC(=O)O)NC(=O)[C@H](CO)NC(=O)[C@@H](NC(=O)[C@H](Cc1ccccc1)NC(=O)[C@@H](NC(=O)CNC(=O)[C@H](CCC(=O)O)NC(=O)C(C)(C)NC(=O)[C@@H](N)Cc1cnc[nH]1)[C@@H](C)O)[C@@H](C)O)C(C)C)C(=O)N[C@@H](C)C(=O)N[C@@H](Cc1c[nH]c2ccccc12)C(=O)N[C@@H](CC(C)C)C(=O)N[C@H](C(=O)N[C@@H](CCCNC(=N)N)C(=O)NCC(=O)N[C@@H](CCCNC(=N)N)C(=O)NCC(=O)O)C(C)C [oral semaglutide, semaglutide]
